Source: ChEMBL document CHEMBL4406880, “Design, synthesis, and bioactivity of dihydropyrimidine derivatives as kinesin spindle protein inhibitors” (Bioorg Med Chem, 2019)

What was measured:
Format in all cases: functional
LOX IMVI = test: Growth inhibition of human LOXIMVI cells assessed as growth percentage at 10 uM incubated for 48 hrs by sulforhodamine B assay relative to control; details: read-out: Activity
Outline: (§1)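 NCI-60 one-dose screen. Cells in RPMI 1640 with 5% FBS and 2 mM L-glutamine, seeded at 5,000–40,000 cells/well according to doubling time, and preincubated overnight at 37 °C, 5% CO2. A time-zero plate was TCA-fixed at drug addition. Compound from DMSO stock, final 10 µM, 48 h; DMSO vehicle controls. Fixation with TCA, 10% final (16% for suspension cells). SRB stain, Tris solubilization, A515. Result given as % growth versus untreated cells.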

CAKI-1 = test: Growth inhibition of human Caki1 cells assessed as growth percentage at 10 uM incubated for 48 hrs by sulforhodamine B assay relative to control; details: CAKI-1, 48 h, read-out: Activity
Outline: (§2)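 NCI-60 one-dose screen: cells in RPMI 1640 with 5% FBS and 2 mM L-glutamine, plated at 5,000–40,000 cells/well and preincubated 24 h at 37 °C, 5% CO2. Compound is added from a DMSO stock to a final 10 µM and incubated 48 h. Cells are TCA-fixed and stained with sulforhodamine B, read at 515 nm. Output is % growth versus untreated control, with a time-zero plate.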

MOLT-4 = test: Growth inhibition of human MOLT4 cells assessed as growth percentage at 10 uM incubated for 48 hrs by sulforhodamine B assay relative to control; details: MOLT-4, 48 h, read-out: Activity; outline: as §1
SR = test: Growth inhibition of human SR cells assessed as growth percentage at 10 uM incubated for 48 hrs by sulforhodamine B assay relative to control; details: read-out: Activity
Outline: (§3)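 NCI-60 single-dose screen. Cells were grown in RPMI 1640 with 5% FBS and 2 mM L-glutamine and plated at 5,000–40,000 cells/well. After an overnight preincubation at 37 °C in 5% CO2, compound was added at a final 10 µM from a DMSO stock, with DMSO/PBS controls. After 48 h, cells were TCA-fixed and stained with 0.4% SRB, and absorbance was read at 515 nm. Growth is given as a percentage of untreated control.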

MCF7 = test: Growth inhibition of human MCF7 cells assessed as growth percentage at 10 uM incubated for 48 hrs by sulforhodamine B assay relative to control; details: MCF7, 48 h, read-out: Activity; outline: as §1
KM12 = test: Growth inhibition of human KM12 cells assessed as growth percentage at 10 uM incubated for 48 hrs by sulforhodamine B assay relative to control; details: KM12, 48 h, read-out: Activity; outline: as §1
EKVX = test: Growth inhibition of human EKVX cells assessed as growth percentage at 10 uM incubated for 48 hrs by sulforhodamine B assay relative to control; details: read-out: Activity; outline: as §2
MDA-MB-231 = test: Growth inhibition of human MDA-MB-231 cells assessed as growth percentage at 10 uM incubated for 48 hrs by sulforhodamine B assay relative to control; details: MDA-MB-231, 48 h, read-out: Activity; outline: as §1
SNB-75 = test: Growth inhibition of human SNB75 cells assessed as growth percentage at 10 uM incubated for 48 hrs by sulforhodamine B assay relative to control; details: SNB-75, 48 h, read-out: Activity; outline: as §3
IGROV-1 = test: Growth inhibition of human IGROV1 cells assessed as growth percentage at 10 uM incubated for 48 hrs by sulforhodamine B assay relative to control; details: IGROV-1, 48 h, read-out: Activity; outline: as §1
SK-MEL-28 = test: Growth inhibition of human SK-MEL-28 cells assessed as growth percentage at 10 uM incubated for 48 hrs by sulforhodamine B assay relative to control; details: SK-MEL-28, 48 h, read-out: Activity; outline: as §3
M14 = test: Growth inhibition of human M14 cells assessed as growth percentage at 10 uM incubated for 48 hrs by sulforhodamine B assay relative to control; details: M14, 48 h, read-out: Activity; outline: as §1
DU-145 = test: Growth inhibition of human DU145 cells assessed as growth percentage at 10 uM incubated for 48 hrs by sulforhodamine B assay relative to control; details: DU-145, 48 h, read-out: Activity; outline: as §2
SNB-19 = test: Growth inhibition of human SNB19 cells assessed as growth percentage at 10 uM incubated for 48 hrs by sulforhodamine B assay relative to control; details: SNB-19, 48 h, read-out: Activity; outline: as §3
MDA-MB-435 = test: Growth inhibition of human MDA-MB-435 cells assessed as growth percentage at 10 uM incubated for 48 hrs by sulforhodamine B assay relative to control; details: MDA-MB-435, 48 h, read-out: Activity; outline: as §1
NCI/ADR-RES = test: Growth inhibition of human NCI/ADR-RES cells assessed as growth percentage at 10 uM incubated for 48 hrs by sulforhodamine B assay relative to control; details: read-out: Activity; outline: as §1
RPMI-8226 = test: Growth inhibition of human RPMI8226 cells assessed as growth percentage at 10 uM incubated for 48 hrs by sulforhodamine B assay relative to control; details: RPMI-8226, 48 h, read-out: Activity; outline: as §3
UACC-257 = test: Growth inhibition of human UACC257 cells assessed as growth percentage at 10 uM incubated for 48 hrs by sulforhodamine B assay relative to control; details: UACC-257, 48 h, read-out: Activity; outline: as §3
HOP-92 = test: Growth inhibition of human HOP92 cells assessed as growth percentage at 10 uM incubated for 48 hrs by sulforhodamine B assay relative to control; details: HOP-92, 48 h, read-out: Activity; outline: as §1
Hs-578T = test: Growth inhibition of human Hs 578T cells assessed as growth percentage at 10 uM incubated for 48 hrs by sulforhodamine B assay relative to control; details: read-out: Activity; outline: as §1
T47D = test: Growth inhibition of human T47D cells assessed as growth percentage at 10 uM incubated for 48 hrs by sulforhodamine B assay relative to control; details: read-out: Activity; outline: as §3
U-251 = test: Growth inhibition of human U251 cells assessed as growth percentage at 10 uM incubated for 48 hrs by sulforhodamine B assay relative to control; details: U-251, 48 h, read-out: Activity; outline: as §3
SK-OV-3 = test: Growth inhibition of human SKOV3 cells assessed as growth percentage at 10 uM incubated for 48 hrs by sulforhodamine B assay relative to control; details: SK-OV-3, 48 h, read-out: Activity; outline: as §3
PC-3 = test: Growth inhibition of human PC3 cells assessed as growth percentage at 10 uM incubated for 48 hrs by sulforhodamine B assay relative to control; details: PC-3, 48 h, read-out: Activity; outline: as §3
OVCAR-5 = test: Growth inhibition of human OVCAR5 cells assessed as growth percentage at 10 uM incubated for 48 hrs by sulforhodamine B assay relative to control; details: OVCAR-5, 48 h, read-out: Activity; outline: as §3
A549 = test: Growth inhibition of human A549/ATCC cells assessed as growth percentage at 10 uM incubated for 48 hrs by sulforhodamine B assay relative to control; details: A549, 48 h, read-out: Activity; outline: as §2
COLO 205 = test: Growth inhibition of human COLO205 cells assessed as growth percentage at 10 uM incubated for 48 hrs by sulforhodamine B assay relative to control; details: COLO 205, 48 h, read-out: Activity; outline: as §2

Row | SMILES | growth at 10 µM (LOX IMVI) | growth at 10 µM (CAKI-1) | growth at 10 µM (MOLT-4) | growth at 10 µM (SR) | growth at 10 µM (MCF7) | growth at 10 µM (KM12) | growth at 10 µM (EKVX) | growth at 10 µM (MDA-MB-231) | growth at 10 µM (SNB-75) | growth at 10 µM (IGROV-1) | growth at 10 µM (SK-MEL-28) | growth at 10 µM (M14) | growth at 10 µM (DU-145) | growth at 10 µM (SNB-19) | growth at 10 µM (MDA-MB-435) | growth at 10 µM (NCI/ADR-RES) | growth at 10 µM (RPMI-8226) | growth at 10 µM (UACC-257) | growth at 10 µM (HOP-92) | growth at 10 µM (Hs-578T) | other results
1 | O=C1NC2=C(C(=O)c3ccccc32)C(c2ccc3c(c2)OCO3)N1 (racemic) | 96.8% | 90.9% | 104% | 110% | 96.5% | 111% | 97.4% | 109% | 78.5% | 104% | 114% | 110% | 114% | 97.9% | 105% | 109% | 107% | 100% | 99% | 98.8% | growth at 10 µM (T47D): 95%; growth at 10 µM (U-251): 100%; growth at 10 µM (SK-OV-3): 104%; growth at 10 µM (PC-3): 101%; growth at 10 µM (OVCAR-5): 105%; growth at 10 µM (A549): 106%; growth at 10 µM (COLO 205): 115%
2 | CC1(C)CC(=O)C2=C(C1)NC(=O)NC2c1ccc2c(c1)OCO2 (racemic) | 99.3% | 93.9% | 95.9% | 118% | 98.3% | 108% | 107% | 111% | 97.5% | 97.9% | 111% | 102% | 107% | 108% | 106% | 104% | 110% | 102% | 112% | 113% | growth at 10 µM (T47D): 106%; growth at 10 µM (U-251): 103%; growth at 10 µM (SK-OV-3): 112%; growth at 10 µM (PC-3): 99.4%; growth at 10 µM (OVCAR-5): 108%; growth at 10 µM (A549): 108%; growth at 10 µM (COLO 205): 125%
3 | CC(=O)C1=C(C)Nc2nc3ccccc3n2C1c1ccc2c(c1)OCO2 (racemic) | 94.9% | 88.3% | 102% | 73.8% | 96.4% | 96.4% | 110% | 93.5% | 88.2% | 106% | 107% | 105% | 109% | 99.6% | 93.1% | 102% | 96.4% | 111% | 91% | 99.8% | growth at 10 µM (T47D): 86.3%; growth at 10 µM (U-251): 95.7%; growth at 10 µM (SK-OV-3): 106%; growth at 10 µM (PC-3): 92.8%; growth at 10 µM (OVCAR-5): 113%; growth at 10 µM (A549): 99%; growth at 10 µM (COLO 205): 114%
